Source: PubChem (Broad Institute)
CAL PDZ FP-1: untagged CAL PDZ binding inhibitors, primary screen, biochemical, fluorescence polarization, HTS; Golgi-associated PDZ and coiled-coil motif-containing protein (Homo sapiens), Q9HD26; purified CAL PDZ, TMR-peptide fluorescence polarization, 1 h; inhibition, % at 24.9 µM; 300,000 compounds, 0.92% hits; AID 602252, 2012;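 active = mean inhibition of at least 30% with at least half of replicates also reaching 30%; inconclusive = no clear call, values can overlap the other calls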;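 also: 0% = DMSO neutral control and 100% = excess unlabeled competitor peptide PRC23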
dFosB act: activators of delta FosB homodimer, primary screen, biochemical, fluorescence polarization, TAMRA-CDK5 oligo, single point. Protein FosB (Mus musculus), P13346. purified delta FosB; percent of positive-control signal above neutral wells. activation, % at 25 µM. 340,000 compounds, 0.99% hits;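 active = mean activation above about 17%, with every replicate also reaching it, limit read from the data, passing the limit was not always enough; inconclusive = only one of the two conditions met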
Target sequence (P13346 whole entry, looked up): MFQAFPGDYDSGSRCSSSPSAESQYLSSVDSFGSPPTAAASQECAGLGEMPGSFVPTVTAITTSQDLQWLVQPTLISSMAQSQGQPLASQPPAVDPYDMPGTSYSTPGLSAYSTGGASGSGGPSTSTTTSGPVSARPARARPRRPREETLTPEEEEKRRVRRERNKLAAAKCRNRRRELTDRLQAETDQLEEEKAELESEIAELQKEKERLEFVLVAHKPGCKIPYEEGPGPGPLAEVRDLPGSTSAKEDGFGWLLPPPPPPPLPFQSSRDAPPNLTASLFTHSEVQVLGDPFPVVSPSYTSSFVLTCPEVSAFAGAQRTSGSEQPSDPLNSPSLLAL
CDK5 p35 inh: inhibitors of human CDK5/p35 kinase, primary screen, biochemical, single concentration | Cyclin-dependent kinase 5 (Homo sapiens) + Cyclin-dependent kinase 5 activator 1 (Homo … | 330,000 compounds, 0.01% hits | AID 488839, 2010 | inhibition, % at 10 µM | Recombinant CDK5/p35, ADP-Glo luminescence, 60 min;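 active = highest replicate inhibition of at least 50% and at least 75% of replicates reaching 50%; inconclusive = only one of the two criteria met; inactive = both criteria failed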;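 also: plate controls were DMSO neutral control for no effect and GW8510 at 10 µM for full effect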
S100A4 inh HTS: inhibitors of S100A4-myosin IIA peptide binding, primary screen, biochemical, fluorescence polarization, TAMRA-MyoIIA peptide. Protein S100-A4 (Homo sapiens), P26447. inhibition, % at 10.7 µM. 360,000 compounds, 0.14% hits;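 active = mean inhibition of at least 70% across replicates, with every replicate also reaching that level; inconclusive = mean inhibition reaches 70% but some replicates fall short; inactive = mean inhibition below 70%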
Target sequence (P26447 whole entry, looked up): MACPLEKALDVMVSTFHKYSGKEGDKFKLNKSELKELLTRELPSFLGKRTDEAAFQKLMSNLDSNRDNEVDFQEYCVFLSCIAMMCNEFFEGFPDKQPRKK
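Material: S100A4 monomer protein | Medium: HEPES pH 7.2 with CaCl2, KCl, NaCl, DTT, Triton | Reagent: Labelled myosin peptide probe, 5 nM | Doses: One dose per compound | Times: 5 min incubation before reading | Benchmarks: Neutral control DMSO, positive control TFP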
C2C12 statin: suppressors of statin myotoxicity in C2C12 myotubes, primary screen, cell-based, single point, plate reader; C2C12 myotubes + simvastatin, ATP luminescence, 48 h; scaled: DMSO 0, geranylgeraniol control 100; rescue of ATP level, % at 7.49 µM; 330,000 compounds, 0.78% hits;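 active = mean ATP rescue above about 67%, or every replicate alone reaching that limit, limit read from the data, passing the limit was not always enough; inconclusive = no clear call, values can overlap the other calls; inactive = mean under the limit and some replicate under it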;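 also: myotubes were challenged with 10 µM simvastatin during compound exposure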
CAL PDZ FP-2: CAL PDZ peptide-binding inhibitors, primary screen, biochemical, fluorescence polarization, Cer-tagged CAL PDZ, HTS. purified CAL PDZ, TMR-peptide fluorescence polarization, 1 h. AID 504414, 2011. inhibition, % at 20 µM. 330,000 compounds, 0.02% hits. Golgi-associated PDZ and coiled-coil motif-containing protein (Homo sapiens), Q9HD26;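 active = highest replicate inhibition of at least 40%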;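 also: plate controls were DMSO neutral control wells for no effect and unlabeled competitor peptide control wells for full effect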
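material = purified tagged CAL PDZ domain construct (CerCALP) | buffer or medium = sodium phosphate/NaCl buffer pH 7.4 with TCEP, IgG, Thesit | reagent = TMR-labelled reporter peptide T*-PRC34 bound in PDZ groove | incubation = 1 h room-temperature incubation prior to read | measured by = fluorescence polarization (mP) | evaluation = percent inhibition from loss of millipolarization | control set = unlabelled peptide and DMSO controls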
The depositor's hits bear a star; ? = inconclusive; / = no result shown. Sampled rows, rich in hits. Any-hit rate of the full collection: about 2%.

SMILES | CAL PDZ FP-1 | dFosB act | CDK5 p35 inh | S100A4 inh HTS | C2C12 statin | CAL PDZ FP-2
CCN1CCN(c2cc(C)c3cc(NC(=S)NCCCN4CCc5ccccc5C4)ccc3n2)CC1 | -4 | 37* | 2 | -3 | -2 | 1
CCc1nnc(NC(=O)C2CC(=O)N(Cc3ccco3)C2)s1 (stereo unspecified) | -5 | 1 | 0 | / | 7 | 0
Cc1cccc(Nc2nc(N3CCN(C)CC3)nc(N)c2[N+](=O)[O-])c1 | 36* | -22 | 4 | -4 | / | -2
CCC(=O)Nc1ccc2c(c1)C(=O)N(C)[C@@H]1CC[C@H](CC(=O)NC3CCCC3)O[C@H]1CO2 | / | / | / | -2 | 12 | /
COc1ccc(-c2noc(CCCOc3ccc(Cl)cc3Cl)n2)cc1 | 0 | -12 | 0 | / | 109* | -2
COc1ccccc1-c1noc(-c2ccccc2C(=O)NCc2ccco2)n1 | -9 | -3 | 1 | -3 | -10 | -1
COCCCNC(=O)c1c(NC(=O)C2COc3ccccc3O2)sc2c1CCCC2 (stereo unspecified) | 2 | -8 | 0 | / | 96* | -1
Cc1[nH]c2ccccc2c1C1(O)C(=O)N(C(C)C)c2ccccc21 (stereo unspecified) | -1 | -5 | -2 | / | 9 | -1
CCc1ccc2nc(NC(=O)c3cc(C)on3)sc2c1 | -1 | -14 | 0 | / | / | -2
COc1cc(OC)cc(-c2nnc(SCC(=O)N3CCCc4ccccc43)o2)c1 | -1 | -11 | 0 | / | 108* | -2
Cc1noc(C)c1S(=O)(=O)Nc1ccc2c(c1)CC(=O)N([C@H](C)CO)C[C@H](C)[C@H](CN(C)S(=O)(=O)c1ccc(Cl)cc1)O2 | / | / | / | 25 | -18 | /
COc1cc(-c2nnc(SCC(=O)O)n2-c2ccccc2)cc(OC)c1OC | 69* | 7 | 0 | 46 | 13 | /
O=C1NC(=NCc2ccccc2)NC1(c1ccccc1)c1ccccc1 | -3 | 0 | 1 | 2 | 101* | -1
O=C(COC(=O)CNC(=O)c1ccc(F)cc1)NC1CCCc2ccccc21 (stereo unspecified) | / | -9 | 1 | -18 | 24 | 1
CC(C)C12CN3CC(C(C)C)(CN(C1)C31C(=O)Nc3ccccc31)C2=O (stereo unspecified) | 12 | -7 | 1 | -2 | 90* | -1
CCN(CC)S(=O)(=O)c1ccc(N2CCOCC2)c(NC(=O)c2cc([N+](=O)[O-])ccc2Cl)c1 | 40* | 2 | 0 | 9 | / | -1
O=C(NCc1ccccc1)N(Cc1nc2ccccc2c(=O)[nH]1)C1CCCC1 | / | 0 | 0 | / | -11 | 0
CCCCN1/C(=C/c2ccc3ccccc3[n+]2CC)Sc2ccccc21 | -7 | 27* | 1 | / | / | 1
CCSC1=N/C(=C\c2ccc3c(c2)OCO3)C(=O)S1 | 4 | 0 | -2 | / | 97* | -4
CC(C)(C)C(=O)N1CCN(CCN2C(=O)c3cccc4cccc(c34)C2=O)CC1 | -2 | 0 | 1 | 15 | 2 | 0
O=C(NCCc1ccccc1)C1CCCN1C(=O)NCc1ccccc1 (stereo unspecified) | 1 | 5 | 1 | / | 1 | -2
CCOC(=O)Cn1c(=O)c2c(nc3n2CCN3Cc2ccccc2)n(C)c1=O | -4 | 2 | 0 | / | 134* | 0
Cc1cc(Oc2ccccc2)nc(-c2ccccc2O)n1 | -1 | 5 | 0 | / | 104* | -1
O=C(c1cccc(S(=O)(=O)NCc2ccccc2)c1)N1CCCC1 | 85* | 0 | -1 | -3 | / | -1
Cc1cc(NC(=O)c2cc(-c3ccccc3)on2)n(-c2ccccc2)n1 | -3 | -1 | 2 | / | 13 | 0
SMILES | CAL PDZ FP-1 | dFosB act | CDK5 p35 inh | S100A4 inh HTS | C2C12 statin | CAL PDZ FP-2
COC(=O)c1ccccc1NC(=O)Cc1nc(-c2ccccc2)sc1-c1ccc(C)cc1 | -5 | -9 | 0 | -13 | / | -2
O=C1C[C@@H]2c3c(cccc3CN1Cc1ccccc1F)C[C@@H](O)[C@H]2O | 2 | 2 | 1 | -1 | 126* | -1
COc1ccc(OCC(=O)N2CCN(c3nnc(-c4ccccc4)c4ccccc34)CC2)cc1 | 0 | -17 | 0 | / | / | -3
C=CCOc1cc(C)nc(-c2ccccc2O)n1 | -1 | 2 | 0 | / | -2 | 0
CN(C)CCCNC(=O)C(=O)Nc1cc2c3c(c1)CCC(=O)N3CCC2 | 0 | -3 | 2 | -9 | / | -3
CC(=O)Nc1ccc(S(=O)(=O)NCCc2c[nH]c3ccc(C)cc23)cc1 | 31* | -13 | 1 | 5 | -5 | -2
COc1ccc(C)cc1-n1c(SCC(=O)Nc2cc(C)on2)nc2ccccc2c1=O | -6 | -17 | -1 | -8 | / | 0
C[C@@H]1CN([C@H](C)CO)C(=O)c2cc(NC(=O)Nc3ccccc3)ccc2O[C@H]1CN(C)Cc1ccc2c(c1)OCO2 | / | / | / | 1 | -12 | /
COc1c(Cl)cc(Cl)cc1C(=O)n1nc(C)cc1C | -1 | 0 | 2 | / | 98* | 0
Cc1ccc(-n2c(=O)c3sccc3n(CC(=O)NC3CCCC3)c2=O)cc1 | / | ? | 1 | 25 | -6 | -1
CCOc1ccc(-c2nc(CSCC(=O)NCc3ccco3)c(C)o2)cc1 | -2 | -6 | -2 | / | 111* | -1
O=C(NC(=S)Nc1nc(-c2ccc(Br)cc2)cs1)c1cccnc1 | -3 | 3 | 0 | / | 254* | -2
CO[C@@H]1CN(C)C(=O)c2cc(NS(=O)(=O)CC(F)(F)F)ccc2OC[C@@H](C)N(C)C[C@H]1C | / | / | / | 106* | -3 | /
C[C@@H]1CN([C@H](C)CO)C(=O)CCCn2nncc2CO[C@H]1CN(C)C(=O)NC1CCCCC1 | / | / | / | -2 | -3 | /
CC(=O)Nc1ccc(NC(=O)CSc2nnnn2-c2ccc3c(c2)OCCO3)cc1 | 2 | 87* | -1 | -3 | -19 | -3
COc1ccccc1-n1c(C)cc(SC)c(C(C)=O)c1=S | 1 | 2 | 0 | / | 98* | 0
Cc1cc(NC(=O)c2ccc(COc3ccccc3Cl)o2)no1 | -4 | 7 | 0 | -11 | 8 | -1
Cc1cccc(C(=O)Nc2cc(OCc3cccc(F)c3)c(Cl)cc2Cl)c1 | -1 | 5 | -1 | 6 | 113* | -1
